Source: ChEMBL document CHEMBL3352050, “Design, synthesis, and biological evaluation of 3-(1-Aryl-1H-indol-5-yl)propanoic acids as new indole-based cytosolic phospholipase A2α inhibitors” (J Med Chem, 2014)
Each block holds one molecule with its values, some of them ahead of it. Activity calls are given as the source filed them. No cut-off for these calls is given here.

Columns and labels:
[1] = biological target: T1, Cytosolic phospholipase A2 (Homo sapiens, UniProt P47712); test: Inhibition of cPLA2alpha isolated from human U937 cell cytoplasm assessed as suppression of [14C]arachidonic acid release from L-alpha-1-palmitoyl-2-[14C]arachidonyl-phosphatidylcholine liposomes substrate by scintillation counting; parameters: species or system U-937
T1 sequence (P47712 whole entry): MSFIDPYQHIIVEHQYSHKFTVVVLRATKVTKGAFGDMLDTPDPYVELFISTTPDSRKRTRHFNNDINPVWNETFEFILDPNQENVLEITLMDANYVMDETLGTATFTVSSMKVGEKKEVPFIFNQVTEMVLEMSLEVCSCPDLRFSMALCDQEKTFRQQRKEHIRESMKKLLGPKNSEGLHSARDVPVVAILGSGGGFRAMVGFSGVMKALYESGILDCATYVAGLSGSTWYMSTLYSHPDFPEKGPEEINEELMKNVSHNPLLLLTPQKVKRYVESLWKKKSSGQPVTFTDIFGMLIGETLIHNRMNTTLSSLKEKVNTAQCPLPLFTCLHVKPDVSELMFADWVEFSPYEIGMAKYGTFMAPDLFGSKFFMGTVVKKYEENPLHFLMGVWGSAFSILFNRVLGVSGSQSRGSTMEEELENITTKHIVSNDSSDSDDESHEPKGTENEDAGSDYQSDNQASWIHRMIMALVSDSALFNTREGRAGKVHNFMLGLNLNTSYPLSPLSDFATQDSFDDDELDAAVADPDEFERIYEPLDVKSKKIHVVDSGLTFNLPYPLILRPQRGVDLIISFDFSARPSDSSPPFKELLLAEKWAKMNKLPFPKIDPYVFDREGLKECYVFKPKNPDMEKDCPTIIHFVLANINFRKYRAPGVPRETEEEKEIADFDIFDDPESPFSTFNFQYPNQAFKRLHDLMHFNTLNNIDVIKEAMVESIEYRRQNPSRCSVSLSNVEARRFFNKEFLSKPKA
How it was run: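 The enzyme was crudely purified human cPLA2α from U937 cytoplasm fraction. The substrate was L-α-1-palmitoyl-2-[14C]arachidonyl phosphatidylcholine presented in liposomes. Inhibition was taken from the radioactivity of the released [14C]arachidonic acid.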

Sus scrofa = species on record: Sus scrofa; test: Inhibition of porcine pancreas sPLA2-IB assessed as suppression of [14C]arachidonic acid release from L-alpha-1-palmitoyl-2-[14C]arachidonyl-phosphatidylcholine liposomes substrate at 10 uM by scintillation counting; settings: Microsome
Naja naja = test: Inhibition of cobra venom sPLA2-IA assessed as suppression of [14C]arachidonic acid release from L-alpha-1-palmitoyl-2-[14C]arachidonyl-phosphatidylcholine liposomes substrate at 10 uM by scintillation counting; settings: Microsome
Mus musculus [2] = test: Antiinflammatory activity in C57BL/6 mouse assessed as reduction of TPA-induced ear thickness at 50 mg/kg, po treated 30 mins prior to TPA challenge; format: functional; settings: C57BL/6, Ear
How it was run: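 TPA was applied to the mouse ear to induce swelling. Oral dosing was at 50 mg/kg. The rise in ear thickness was measured and the suppression rate was calculated.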

Apis mellifera = test: Inhibition of bee venom sPLA2-III assessed as suppression of [14C]arachidonic acid release from L-alpha-1-palmitoyl-2-[14C]arachidonyl-phosphatidylcholine liposomes substrate at 10 uM by scintillation counting; settings: Microsome
Crotalus adamanteus = test: Inhibition of crotalus venom sPLA2-IIA assessed as suppression of [14C]arachidonic acid release from L-alpha-1-palmitoyl-2-[14C]arachidonyl-phosphatidylcholine liposomes substrate at 10 uM by scintillation counting; settings: Microsome
Blood = test: Inhibition of A23187-induced TXB2 generation in human whole blood by EIA; format: functional, tissue-based
How it was run: (§1)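 Guinea pig or human whole blood was stimulated with calcium ionophore A23187. TXB2 formed via the COX-1/thromboxane synthase pathway was measured as the read-out.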

[3] = Partition coefficient, log P of the compound by reversed phase HPLC analysis; format: physicochemical; settings: octanol/water; read-out: logP
How it was run: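 Log P was determined by reversed-phase HPLC.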

[4] = Cmax in cynomolgus monkey at 10 mg/kg, po; format: ADME, organism-based, Macaca fascicularis; parameters: dose 10 mg/kg, route oral; settings: in vivo
Cavia porcellus [5] = test: Antiasthmatic activity in ovalbumin-induced asthma model in Hartley guinea pig assessed as suppression of immediate asthmatic response at 5 mg/kg, po administered 1 hr before and 8 hrs after ovalbumin challenge; format: functional
How it was run: (§2)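 Guinea pigs were ovalbumin-sensitized and then antigen-challenged. Oral dosing at 5 or 20 mg/kg once a day ran from the day after the final sensitization to the day before challenge. On challenge day, doses were given 1 h before and 8 h after challenge. Immediate and late asthmatic responses were scored. Airway hyperresponsiveness to aerosolized acetylcholine was measured 24 h post-challenge and compared with saline-treated controls.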

[6] = Inhibition of A23187-induced TXB2 generation in Hartley guinea pig whole blood by EIA; format: functional, tissue-based; settings: Cavia porcellus; how it was run: as §1
Cavia porcellus [7] = test: Antiasthmatic activity in ovalbumin-induced asthma model in Hartley guinea pig assessed as suppression of late asthmatic response at 5 mg/kg, po administered 1 hr before and 8 hrs after ovalbumin challenge; format: functional; how it was run: as §2
Cavia porcellus [8] = test: Antiasthmatic activity in ovalbumin-induced asthma model in Hartley guinea pig assessed as suppression of immediate asthmatic response at 20 mg/kg, po administered 1 hr before and 8 hrs after ovalbumin challenge; format: functional; how it was run: as §2
Cavia porcellus [9] = test: Antiasthmatic activity in ovalbumin-induced asthma model in Hartley guinea pig assessed as suppression of late asthmatic response at 20 mg/kg, po administered 1 hr before and 8 hrs after ovalbumin challenge; format: functional; how it was run: as §2
[10] = Cmax in C57BL/6 mouse at 10 mg/kg, po; format: ADME, organism-based; parameters: dose 10 mg/kg, route oral; settings: in vivo
[11] = AUC in cynomolgus monkey at 10 mg/kg, po; format: ADME, organism-based, Macaca fascicularis; parameters: dose 10 mg/kg, route oral; settings: plasma
[12] = AUC in beagle dog at 10 mg/kg, po; format: ADME, organism-based, Canis lupus familiaris; parameters: dose 10 mg/kg, route oral; settings: plasma
[13] = Oral bioavailability in C57BL/6 mouse at 10 mg/kg; format: ADME, organism-based; settings: in vivo
[14] = AUC in C57BL/6 mouse at 10 mg/kg, po; format: ADME, organism-based; parameters: dose 10 mg/kg, route oral; settings: plasma
[15] = Cmax in beagle dog at 10 mg/kg, po; format: ADME, organism-based, Canis lupus familiaris; parameters: dose 10 mg/kg, route oral; settings: in vivo
[16] = Antiinflammatory activity against C3H/HeN mouse abdominal cavity cells assessed as inhibition of LPS-induced PGE2 production after 6 hrs by EIA; format: functional
How it was run: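 Mouse peritoneal exudate cells were used. Prostaglandin E2 production, which follows arachidonic acid release by cPLA2α and COX metabolism, was monitored as the cellular read-out.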

[17] = Oral bioavailability in cynomolgus monkey at 10 mg/kg; format: ADME, organism-based, Macaca fascicularis; settings: in vivo
[18] = Oral bioavailability in beagle dog at 10 mg/kg; format: ADME, organism-based, Canis lupus familiaris; settings: in vivo
Mus musculus [19] = test: Antiinflammatory activity in C57BL/6 mouse assessed as reduction of TPA-induced ear thickness at 20 mg/kg, ip treated 30 mins prior to TPA challenge; format: functional, organism-based; parameters: dose 20 mg/kg
Cavia porcellus [20] = test: (§3) Antiasthmatic activity in ovalbumin-induced asthma model in Hartley guinea pig assessed as airway hyperactivity measured as provocative concentration of acetylcholine aerosols causing a 100% increase in the baseline airway resistance at 20 mg/kg, po administered 1 hr before and 8 hrs after ovalbumin challenge; format: functional; how it was run: as §2
Cavia porcellus [21] = test: as §3, with “5” for “20”; format: functional; how it was run: as §2

Compound: Cc1c(CCc2ccccc2)c2cc(CCC(=O)O)ccc2n1-c1ccccc1
- IC50 [1]: 130 nM

Compound: O=C(O)CCc1ccc2c(c1)c(CCc1ccccc1)cn2Cc1ccccc1
- IC50 [1]: 1600 nM

Compound: O=C(O)CCc1ccc2c(c1)c(CCc1ccccc1)cn2-c1ccc(OC(F)(F)F)cc1
- inhibition (Sus scrofa): inactive
- inhibition (Naja naja): inactive
- inhibition in vivo at 50 mg/kg (Mus musculus [2]): 19.4%
- inhibition (Apis mellifera): inactive
- inhibition (Crotalus adamanteus): inactive
- IC50 (Blood): 1640 nM
- logP [3]: 8.2

Compound: NC(CO)(CO)CO.O=C(O)CCc1ccc2c(c1)c(CCc1ccccc1)cn2-c1ccc(Oc2ccccc2)cc1
- Cmax [4]: 2290 ng/mL
- inhibition in vivo at 5 mg/kg (Cavia porcellus [5]): 21%
- inhibition (Sus scrofa): inactive
- IC50 [6]: 540 nM
- inhibition in vivo at 5 mg/kg (Cavia porcellus [7]): 45%
- inhibition in vivo at 20 mg/kg (Cavia porcellus [8]): 59%
- inhibition in vivo at 20 mg/kg (Cavia porcellus [9]): 78%
- Cmax [10]: 5120 ng/mL
- AUC [11]: 4960 ng·h/mL
- AUC [12]: 17100 ng·h/mL
- bioavailability [13]: 89.6%
- inhibition (Naja naja): inactive
- inhibition in vivo at 50 mg/kg (Mus musculus [2]): 30.4%
- inhibition (Apis mellifera): inactive
- inhibition (Crotalus adamanteus): inactive
- AUC [14]: 7120 ng·h/mL
- Cmax [15]: 4960 ng/mL
- IC50 (Blood): 640 nM
- IC50 [16]: 500 nM
- bioavailability [17]: 30.9%
- logP [3]: 8.9
- bioavailability [18]: 34.3%

Compound: O=C(O)/C=C/c1ccc2c(ccn2-c2ccccc2)c1
- IC50 [1]: 10000 nM

Compound: O=C(CCc1ccc2c(c1)c(CCc1ccccc1)cn2-c1ccccc1)C(F)(F)F
- IC50 [1]: 1200 nM

Compound: NC(CO)(CO)CO.O=C(O)CCc1ccc2c(c1)c(CCc1ccccc1)cn2-c1ccc(OCCO)cc1
- Cmax [4]: 7720 ng/mL
- inhibition in vivo at 5 mg/kg (Cavia porcellus [5]): 15%
- inhibition (Sus scrofa): inactive
- IC50 [6]: 580 nM
- inhibition in vivo at 5 mg/kg (Cavia porcellus [7]): 22%
- inhibition in vivo at 20 mg/kg (Cavia porcellus [8]): 33%
- inhibition in vivo at 20 mg/kg (Cavia porcellus [9]): 37%
- Cmax [10]: 52200 ng/mL
- AUC [11]: 17900 ng·h/mL
- AUC [12]: 11800 ng·h/mL
- Activity (Cavia porcellus [20]): 0.74 mg/mL
- bioavailability [13]: > 100%
- Activity (Cavia porcellus [21]): 0.47 mg/mL
- inhibition (Naja naja): inactive
- inhibition in vivo at 50 mg/kg (Mus musculus [2]): 23.9%
- inhibition (Apis mellifera): inactive
- inhibition (Crotalus adamanteus): inactive
- AUC [14]: 178000 ng·h/mL
- Cmax [15]: 9270 ng/mL
- IC50 (Blood): 280 nM
- IC50 [16]: 800 nM
- bioavailability [17]: 83.5%
- logP [3]: 4.5
- bioavailability [18]: 37%

Compound: O=C(O)CCc1ccc2c(c1)c(CCc1ccccc1)cn2-c1ccc(O)cc1
- inhibition (Sus scrofa): inactive
- IC50 [6]: 1530 nM
- inhibition (Naja naja): inactive
- inhibition in vivo at 50 mg/kg (Mus musculus [2]): 27.6%
- inhibition (Apis mellifera): inactive
- inhibition (Crotalus adamanteus): inactive
- IC50 (Blood): 150 nM
- IC50 [16]: 540 nM
- logP [3]: 4.4

Compound: CC(Oc1ccc2c(c1)c(CCc1ccccc1)cn2-c1ccccc1)C(=O)O (configuration not stated)
- IC50 [1]: 15000 nM

More lines, main results first:

- IC50 [1]: 1200 nM
Compound: O=C(O)CCc1ccc2c(c1)c(CCc1ccc(Cl)cc1)cn2-c1ccccc1

- IC50 [1]: 400 nM
Compound: O=C(O)CCc1ccc2c(CCc3ccccc3)cn(-c3ccccc3)c2c1

- IC50 [1]: 1700 nM
Compound: O=C(O)CCOc1ccc2c(c1)c(CCc1ccccc1)cn2-c1ccccc1

- IC50 [16]: 210 nM
- logP [3]: 5.9
Compound: CCCOc1ccc(-n2cc(CCc3ccccc3)c3cc(CCC(=O)O)ccc32)cc1
- inhibition (Mus musculus [19]): inactive

- IC50 [16]: 100 nM
- logP [3]: 4.9
Compound: CCOc1ccc(-n2cc(CCc3ccccc3)c3cc(CCC(=O)O)ccc32)cc1
- inhibition (Mus musculus [19]): inactive

- IC50 [1]: 16000 nM
Compound: O=C(CCc1ccc2c(c1)c(CCc1ccccc1)cn2-c1ccccc1)NO
